Laboratory results as given in ChEMBL document CHEMBL1166000, “Maximizing chemical diversity of fungal metabolites: biogenetically related Heptaketides of the endolichenic fungus Corynespora sp. (1)” (J Nat Prod, 2010).
The source made the active and inactive calls. No cut-off for these calls is given here.

Columns and labels:
PC-3M [1] = experiment: Inhibition of cell proliferation in human PC3M cells at 5 uM after 40 hrs by MTT assay; type: functional, cell-based
Summary of the method: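 Antiproliferative (cytotoxicity) screen by the MTT method, with each compound tested at a single concentration of 5 µM.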

PC-3M [2] = experiment: Inhibition of human PC3M cell migration at 5 uM by wound-healing assay; type: functional, cell-based

Compound | inhibition (PC-3M [1]) | inhibition (PC-3M [2])
COc1cc(OC)c2c(c1)[C@H](O)C1C[C@](C)(O)OCC1C2=O (stereo partly drawn) | inactive | inactive
COc1cc(OC)c2c(c1O)C(=O)c1cc(C)ncc1C2=O | inactive | inactive
COc1cc(O)c2c(c1)[C@H](O)C1C[C@](C)(O)OCC1C2=O (stereo partly drawn) | inactive | inactive
COc1cc(OC)c2c(c1O)C(=O)C1=C(CO[C@@](C)(O)C1)C2=O | inactive | inactive
COc1cc(OC)c2c(c1)C(=O)C1=C(CO[C@@](C)(O)C1)C2=O | inactive | inactive
COc1cc2c(c(OC)c1O)C(=O)C1=C(C[C@](C)(O)OC1)C2=O | inactive | inactive
COc1cc(OC)c2c(c1)C(=O)c1cc(C)ncc1C2=O | inactive | inactive
COc1cc(OC)c2c(c1)C(=O)C1=C(C2=O)C(OC)OC(C)=C1 (stereo not drawn) | inactive | inactive
COc1cc(O)cc2c1C(=O)C1=C(C[C@](C)(O)OC1)C2=O | inactive | inactive
